Entries after “also recorded” stand apart in the source; their conditions may differ. Residues, ends and D or L forms follow the SMILES beside them.
How the values were obtained:
rat thoracic aorta = biological target: T1, rat thoracic aorta (Rattus norvegicus, UniProt P49684); conditions: comparison of U-II, P5U and UPG84
T1 sequence (P49684 1-386): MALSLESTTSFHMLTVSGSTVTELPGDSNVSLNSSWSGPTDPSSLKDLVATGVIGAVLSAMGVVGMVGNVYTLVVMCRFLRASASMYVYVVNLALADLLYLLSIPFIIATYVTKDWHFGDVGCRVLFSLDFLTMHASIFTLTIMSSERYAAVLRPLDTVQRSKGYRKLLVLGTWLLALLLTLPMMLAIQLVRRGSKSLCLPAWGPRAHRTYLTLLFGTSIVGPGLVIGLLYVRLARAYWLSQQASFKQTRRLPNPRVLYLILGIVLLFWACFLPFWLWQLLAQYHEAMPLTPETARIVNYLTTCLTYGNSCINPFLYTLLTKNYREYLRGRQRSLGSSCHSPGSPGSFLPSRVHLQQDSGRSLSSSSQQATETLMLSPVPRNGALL
How it was run: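 Thoracic aorta from male Wistar rats (200–250 g) killed under anaesthesia was cut helically into two parallel strips and the endothelium rubbed off. Strips were held in bicarbonate salt solution at 37°C gassed with 95% O2/5% CO2, 5 mN load, isotonic recording. After 60 min equilibration they were checked with noradrenaline 1 μmol l−1 and re-equilibrated 60 min. Cumulative concentration-response curves were fitted by sigmoidal regression; EC50 expressed as pD2 (−log EC50).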

[1] = system: intracavernous pressure in anesthetized rats; assay: Monitoring of intracavernous pressure; format: in vivo, male Wistar rats; conditions: for ICP effect compared with U-II and/or P5U (in words): comparison between the peptides; for effect on ICP / penile erection (in words): lowest dose
How it was run: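 Male Wistar rats (200–250 g) under i.p. urethane (1 g kg−1); carotid catheter records systemic pressure; 26-gauge needle through right crus into the cavernosal space records ICP; injections via the other crus. Test compound given at 0.03, 0.1, 0.3 and 1 nmol in 50 μl saline, next dose ≥5 min after return to baseline; ACh 5 nmol ends each run. Read-outs are ΔICP (mmHg) and AUC (mmHg × s); mean ± s.e.m., 5–7 experiments; ANOVA with Bonferroni post-test.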

vascular smooth muscle = conditions: cited from earlier work
[2] = system: intracavernous pressure in rats; conditions: intracavernous administration in rats; cited from earlier work
[3] = system: human corpus cavernosum strips; conditions: cited from earlier work

SMILES | agonist activity / potency (in words) (rat thoracic aorta) | increase in ICP, area under the curve ([1]; 0.1 nmol intracavernous, 50 μl saline, urethane anesthesia, mean ± s.e.m., n = 7) [mmHg × s] | ICP effect compared with U-II 0.3 nmol (in words) ([1]; 0.1 nmol intracavernous, compared with U-II at 0.3 nmol per rat) | ICP effect compared with U-II and/or P5U (in words) ([1]; 0.03–1 nmol intracavernous) | delta of increase in ICP (in words) ([1]; 0.03–1 nmol intracavernous, delta in mmHg) | effect on ICP (in words) ([1]; doses of 0.1, 0.3 and 1 nmol intracavernous) | effect on ICP / penile erection (in words) ([1]; 0.03 nmol intracavernous) | vasoconstrictor potency (in words) (vascular smooth muscle) | ICP increase (in words) [2] | relaxation of human corpus cavernosum (in words) [3] | ICP effect (in words) ([1]; 0.1 nmol intracavernous) | ICP effect compared with P5U 1 nmol (in words) ([1]; 0.03 nmol intracavernous, compared with P5U at 1 nmol) | ICP effect compared with highest dose of U-II, 1 nmol (in words) ([1]; 0.03 nmol intracavernous, compared with U-II at 1 nmol)
CC(C)[C@H](NC(=O)[C@@H]1CSSC(C)(C)[C@H](NC(=O)[C@@H](N)CC(=O)O)C(=O)N[C@@H](Cc2ccccc2)C(=O)N[C@@H](Cc2c[nH]c3ccccc23)C(=O)N[C@@H](CCCCN)C(=O)N[C@@H](Cc2ccc(O)cc2)C(=O)N1)C(=O)O [P5U, H-Asp-c[Pen-Phe-Trp-Lys-Tyr-Cys]-Val-OH] (HELM PEPTIDE1{D.[Pen].F.W.K.Y.C.V}$PEPTIDE1,PEPTIDE1,2:R3-7:R3$$$V2.0) | higher activity (pD2) when compared to the endogenous ligand U-II | 73.95 ± 7.312 | comparable to the effect elicited by U-II at a dose of 0.3 nmol; also recorded: not statistically different from the effect elicited by U-II at a dose of 0.3 nmol per rat | elicited a significant increase in ICP as compared to U-II | displays the same profile of the area under the curve | significantly raises ICP | did not affect the ICP |  |  |  |  |  | 
CC(C)[C@H](NC(=O)[C@@H]1CSSC[C@H](NC(=O)[C@H](CC(=O)O)NC(=O)[C@@H]2CCCN2C(=O)[C@@H](NC(=O)[C@@H](N)CCC(=O)O)[C@@H](C)O)C(=O)N[C@@H](Cc2ccccc2)C(=O)N[C@@H](Cc2c[nH]c3ccccc23)C(=O)N[C@@H](CCCCN)C(=O)N[C@@H](Cc2ccc(O)cc2)C(=O)N1)C(=O)O [U-II, H-Glu-Thr-Pro-Asp-c[Cys-Phe-Trp-Lys-Tyr-Cys]-Val-OH] |  |  |  |  |  |  |  | most potent vasoconstrictor compound identified | dose-dependent increase in intracavernous pressure (ICP) | relaxes human corpus cavernosum strips in endothelium-and NO-dependent manner | already detectable |  | 
CC(C)[C@H](NC(=O)[C@@H]1CSSC(C)(C)[C@H](NC(=O)[C@@H](N)CC(=O)O)C(=O)N[C@@H](Cc2ccccc2)C(=O)N[C@H](Cc2c[nH]c3ccccc23)C(=O)N[C@@H](CCCN)C(=O)N[C@@H](Cc2ccc(N)cc2)C(=O)N1)C(=O)O [UPG84, H-Asp-c[Pen-Phe-DTrp-Orn-(pNH2) Phe-Cys]-Val-OH] (HELM PEPTIDE1{D.[Pen].F.[dW].[Orn].[Nc1ccc(C[C@H](N[*:1])C(=O)[*:2])cc1].C.V}$PEPTIDE1,PEPTIDE1,2:R3-7:R3$$$V2.0) | showed the highest activity compared with the endogenous ligand, U-II, or P5U; also recorded: more potent than U-II or P5U |  |  | caused a significant increase in ICP compared to the endogenous ligand, U-II, and to P5U; also recorded: even more effective than P5U |  |  | induced a prominent penile erection in rat; also recorded: elicited a marked increase in ICP, expressed as area, compared with vehicle |  |  |  |  | comparable to the penile erection induced by P5U at the dose of 1 nmol | showed an effect similar to the highest dose of U-II (1 nmol); also recorded: comparable profile to that elicited by the highest dose of U-II (1 nmol); also recorded: comparable to the highest tested dose of U-II (1 nmol)

Reference: publication PMC4291883 (Asian Journal of Andrology, 2014)
